# Assays:
# [1] = target: Tryptophan 2,3-dioxygenase (Homo sapiens, UniProt P48775); assay: Inhibition of human TDO expressed in Escherichia coli Rosetta measured after 1 hr microplate reader analysis
# [2] = target: T1, Indoleamine 2,3-dioxygenase 1 (Homo sapiens, UniProt P14902); assay: Inhibition of human IDO1 expressed in Escherichia coli Rosetta measured after 1 hr by microplate reader analysis
# [3] = target: T1, Indoleamine 2,3-dioxygenase 1; assay: Inhibition of IDO in human HeLa cells using tryptophan as substrate measured after 48 hrs in presence of INF gamma microplate reader analysis; assay type: cell-based
# MC-38 [4] = assay: Synergistic antitumour activity against MC38 cells xenografted in humanized PD1 transgenic mouse assessed as tumour growth inhibition at 20 to 50 mg/kg, po bid for 14 days pretreated with SHR-1210 at 5 mg/kg, ip qod for 8 days by digital caliper method relative to control
# [5] = Protein binding in human plasma measured after 4 hrs by rapid equilibrium dialysis; assay type: ADME, cell-free; settings: read-out: PPB (converted)
# [6] = Cmax in C57BL/6 mouse at 10 mg/kg via oral gavage measured upto 24 hrs; assay type: ADME, organism-based; parameters: dose 10 mg/kg, route oral; settings: in vivo
# [7] = Half-life in rat liver microsomes; assay type: ADME, Microsome
# [8] = Half-life in C57BL/6 mouse at 10 mg/kg via oral gavage measured upto 24 hrs; assay type: ADME, organism-based; settings: in vivo
# [9] = Cmax in Sprague-Dawley rat at 10 mg/kg via oral gavage measured upto 24 hrs; assay type: ADME, organism-based; parameters: dose 10 mg/kg, route oral; settings: in vivo
# [10] = Half-life in Sprague-Dawley rat at 10 mg/kg via oral gavage measured upto 24 hrs; assay type: ADME, organism-based; settings: in vivo
# [11] = Oral bioavailability in C57BL/6 mouse at 10 mg/kg measured upto 24 hrs; assay type: ADME, organism-based; settings: in vivo
# MC-38 [12] = assay: Antitumour activity against MC38 cells xenografted in humanized PD1 transgenic mouse assessed as tumour growth inhibition at 20 mg/kg, po bid for 14 days by digital caliper method relative to control; assay type: functional; settings: MC-38, po, 336 h, read-out: TGI
# Method in brief: (§1)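 MC38 tumors implanted in hPD1 transgenic mice. Compound given orally at 20 or 50 mg/kg, bid × 14. Tumor growth inhibition (TGI) was calculated against control. Body weight was monitored.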
# [13] = Oral bioavailability in Beagle dog at 2 mg/kg measured upto 24 hrs; assay type: ADME, organism-based, Canis lupus familiaris; settings: in vivo
# [14] = AUC in Beagle dog at 2 mg/kg via oral gavage measured upto 24 hrs; assay type: ADME, organism-based, Canis lupus familiaris; parameters: time < 24 hr, dose 2 mg/kg, route oral; settings: in vivo
# [15] = Half-life in Beagle dog at 2 mg/kg via oral gavage measured upto 24 hrs; assay type: ADME, organism-based, Canis lupus familiaris; settings: in vivo
# [16] = Protein binding in dog plasma measured after 2 to 6 hrs by rapid equilibrium dialysis; assay type: ADME, cell-free, Canis lupus familiaris; settings: read-out: PPB (converted)
# [17] = Oral bioavailability in Sprague-Dawley rat at 10 mg/kg measured upto 24 hrs; assay type: ADME, organism-based; settings: in vivo
# [18] = AUC in C57BL/6 mouse at 10 mg/kg via oral gavage measured upto 24 hrs; assay type: ADME, organism-based; parameters: time < 24 hr, dose 10 mg/kg, route oral; settings: in vivo
# [19] = Half-life in human liver microsomes; assay type: ADME, Microsome
# [20] = Protein binding in mouse plasma measured after 2 to 6 hrs by rapid equilibrium dialysis; assay type: ADME, cell-free; settings: read-out: PPB (converted)
# MC-38 [21] = assay: Antitumour activity against MC38 cells xenografted in humanized PD1 transgenic mouse assessed as tumour growth inhibition at 50 mg/kg, po bid for 14 days by digital caliper method relative to control; assay type: functional; settings: MC-38, po, 336 h, read-out: TGI; method in brief: as §1
# [22] = AUC in Sprague-Dawley rat at 10 mg/kg via oral gavage measured upto 24 hrs; assay type: ADME, organism-based; parameters: time < 24 hr, dose 10 mg/kg, route oral; settings: in vivo
# Mus musculus = assay: Reduction in plasma kynurenine levels in C57BL/6 mouse at 100 mg/kg, s.d ig measured after 2 hrs relative to control; assay type: ADME, organism-based; parameters: scale not given: the % may be the effect or the level left; settings: in vivo, po
# [23] = Cmax in Beagle dog at 2 mg/kg via oral gavage measured upto 24 hrs; assay type: ADME, organism-based, Canis lupus familiaris; parameters: dose 2 mg/kg, route oral; settings: in vivo
# T1 sequence (P14902 whole entry): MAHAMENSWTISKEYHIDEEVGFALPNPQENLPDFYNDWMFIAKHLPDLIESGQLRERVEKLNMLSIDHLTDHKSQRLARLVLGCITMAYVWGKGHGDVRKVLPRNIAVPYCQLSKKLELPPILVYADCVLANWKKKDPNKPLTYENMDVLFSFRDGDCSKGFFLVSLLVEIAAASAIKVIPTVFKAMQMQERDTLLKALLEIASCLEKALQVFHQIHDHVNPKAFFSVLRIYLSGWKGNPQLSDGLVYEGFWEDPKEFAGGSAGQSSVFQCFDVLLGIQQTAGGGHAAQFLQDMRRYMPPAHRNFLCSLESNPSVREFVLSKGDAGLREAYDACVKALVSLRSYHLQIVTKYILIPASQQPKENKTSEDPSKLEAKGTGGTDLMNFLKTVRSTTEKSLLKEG
# Tryptophan 2,3-dioxygenase, sequence (P48775 whole entry): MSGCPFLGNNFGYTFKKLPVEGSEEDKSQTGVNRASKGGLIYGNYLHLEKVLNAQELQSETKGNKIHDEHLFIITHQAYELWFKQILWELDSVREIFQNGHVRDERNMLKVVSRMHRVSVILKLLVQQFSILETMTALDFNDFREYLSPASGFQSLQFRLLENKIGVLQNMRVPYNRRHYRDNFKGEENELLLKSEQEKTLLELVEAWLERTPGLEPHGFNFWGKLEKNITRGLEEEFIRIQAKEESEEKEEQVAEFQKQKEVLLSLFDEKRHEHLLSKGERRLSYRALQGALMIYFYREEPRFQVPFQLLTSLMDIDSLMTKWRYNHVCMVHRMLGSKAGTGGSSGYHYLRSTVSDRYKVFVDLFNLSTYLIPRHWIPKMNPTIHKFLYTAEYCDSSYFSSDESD
structure (smiles),measurement,setting,value
Fc1cccc2c1C(C1CCNCC1)n1cncc1-2 (stereo not drawn),IC50,[1],> 10 µM
same,IC50,[2],> 10 µM
Fc1cccc2c1C(C1CCCC1)n1cncc1-2 (stereo not drawn),IC50,[1],0.095 µM
same,IC50,[2],0.764 µM
same,IC50,[3],1.24 µM
Fc1cccc2c1C(C1CCN(c3ccccc3)CC1)n1cncc1-2 (stereo not drawn),IC50,[3],0.544 µM
Cc1cc(-c2cnn(C)c2)ccc1N1CCC(C2c3c(F)cccc3-c3cncn32)CC1 (stereo not drawn),IC50,[1],0.226 µM
same,IC50,[2],0.02 µM
same,IC50,[3],0.691 µM
Fc1cccc2c1C(C1CCN(c3ccc(N4CCOCC4)cc3)CC1)n1cncc1-2 (stereo not drawn),IC50,[1],1.03 µM
same,IC50,[2],0.358 µM
same,IC50,[3],1.71 µM
Fc1cccc2c1C(C1CCOCC1)n1cncc1-2 (stereo not drawn),IC50,[1],0.189 µM
same,IC50,[2],0.969 µM
same,IC50,[3],5.34 µM
Cc1cc(N2CCC(C3c4c(F)cccc4-c4cncn43)CC2)ccc1-c1cnn(C)c1 (stereo not drawn),IC50,[1],0.114 µM
same,IC50,[2],0.014 µM
same,IC50,[3],0.121 µM
O=C(c1ccccc1)N1CCC(C2c3c(F)cccc3-c3cncn32)CC1 (stereo not drawn),IC50,[1],1.27 µM
same,IC50,[2],3.56 µM
O[C@H](C[C@H]1c2c(F)cccc2-c2cncn21)[C@H]1CC[C@H](O)CC1 [NAVOXIMOD],IC50,[1],0.247 µM
Cn1cc(-c2ccc(N3CCC([C@H]4c5c(F)cccc5-c5cncn54)CC3)cc2)cn1,TGI,MC-38 [4],>90%
same,fraction unbound at 4 h,[5],0.003
same,Cmax,[6],3600 ng/mL
same,half-life,[7],2.37 h
same,half-life,[8],4.55 h
same,Cmax,[9],1850 ng/mL
same,half-life,[10],1.22 h
same,bioavailability,[11],59.6%
same,inhibition in vivo at 20 mg/kg,MC-38 [12],39%
same,bioavailability,[13],27.3%
same,AUC at 24 h,[14],1340 ng·h/mL
same,half-life,[15],6.49 h
same,fraction unbound,[16],0.008
same,bioavailability,[17],60.3%
same,AUC at 24 h,[18],29100 ng·h/mL
same,half-life,[19],2.45 h
same,fraction unbound,[20],0.004
same,inhibition in vivo at 50 mg/kg,MC-38 [21],78%
same,AUC at 24 h,[22],6130 ng·h/mL
same,Activity,Mus musculus,57%
same,Cmax,[23],166 ng/mL
Cn1cc(-c2cccc(N3CCC(C4c5c(F)cccc5-c5cncn54)CC3)c2)cn1 (stereo not drawn),IC50,[1],0.639 µM
Fc1cccc2c1C(C1CCCCC1)n1cncc1-2 (stereo not drawn),IC50,[1],0.085 µM
same,IC50,[2],0.108 µM
same,IC50,[3],0.568 µM
Fc1cccc2c1C(C1CCN(c3ccc(-c4ccncc4)cc3)CC1)n1cncc1-2 (stereo not drawn),IC50,[1],0.353 µM
same,IC50,[2],0.033 µM
same,IC50,[3],0.28 µM
Fc1cccc2c1C(c1ccccc1)n1cncc1-2 (stereo not drawn),IC50,[1],0.374 µM
same,IC50,[2],2.74 µM
Cn1cc(-c2cnc(N3CCC(C4c5c(F)cccc5-c5cncn54)CC3)nc2)cn1 (stereo not drawn),IC50,[1],0.579 µM
same,IC50,[2],0.113 µM
same,IC50,[3],0.324 µM
Fc1cccc2c1C(C1CCN(c3ccc(-c4cccnc4)cc3)CC1)n1cncc1-2 (stereo not drawn),IC50,[1],0.183 µM
same,IC50,[2],0.07 µM
same,IC50,[3],0.24 µM
Fc1cccc2c1C(C1CCN(c3nccs3)CC1)n1cncc1-2 (stereo not drawn),IC50,[1],0.586 µM
same,IC50,[2],0.297 µM
same,IC50,[3],0.571 µM
Cn1ccc2ccc(N3CCC(C4c5c(F)cccc5-c5cncn54)CC3)cc21 (stereo not drawn),IC50,[1],0.376 µM
same,IC50,[2],0.027 µM
same,IC50,[3],0.203 µM
Fc1cccc2c1C(C1CCN(c3nc4ccccc4s3)CC1)n1cncc1-2 (stereo not drawn),IC50,[1],0.195 µM
same,IC50,[2],0.019 µM
same,IC50,[3],0.44 µM
Fc1cccc2c1C(Cc1ccccc1)n1cncc1-2 (stereo not drawn),IC50,[1],0.793 µM
same,IC50,[2],2.73 µM

# — ChEMBL document CHEMBL4359827 (ACS Med Chem Lett, 2019)
